We go through two substances from publication PMC10237622 (Structure (London, England : 1993), 2023).

Assay [1] has as its system CSP peptide Pep-I (1 NPNV; 0 NPNA). Description: Biolayer interferometry. The format is binding, Plasmodium falciparum. Particulars: IgG versus Fab. An outline of the steps: (§1)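 Streptavidin biosensors were loaded with biotinylated CSP peptide at 0.1 ug/mL in PBS + 1% BSA. Loading times were shortened per peptide (45, 30, 15, 3 s) to keep density below 0.01 nm. After a 60 s baseline, Fab (2000–2.7 nM), IgG (1000–1.3 nM) or IgM (100–0.1 nM) associated for 240–300 s, then dissociated 1200 s, at 30°C with agitation. Curves were drift-corrected against a loaded sensor in PBS and fitted globally to a 1:1 Langmuir model.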

In assay [2] the test system is CSP peptide Pep-II (1 NPNV; 1 NPNA). Description: Biolayer interferometry. The format is binding, Plasmodium falciparum. An outline of the steps: as §1
(In general: BLI is a label-free optical method that tracks binding on a fibre tip over time.)

Assay [3] has as its system CSP peptide Pep-III (2 NPNV; 0 NPNA). Description: Biolayer interferometry. The format is binding, Plasmodium falciparum.
Assay [4] concerns the target CSP peptide Pep-IV (3 NPNV; 1 NPNA). Description: Biolayer interferometry. The format is binding, Plasmodium falciparum.
Assay [5] relates to peptides Pep-I through Pep-IV. Briefly: Reverse-format BLI, immobilized L9 IgG dipped into peptide. The format is binding, Plasmodium falciparum. The following applies: IgG (5 ug/mL) immobilized on AHC biosensors to 0.1 nm, dipped into varying peptide concentrations, 30°C.
For assay [6], the system named is CSP peptides Pep-II through Pep-IV. Briefly: BLI free energies of binding, peptides Pep-II through Pep-IV versus Pep-I. Set-up: species or system Plasmodium falciparum. Particulars: Pep-II though Pep-IV after subtraction of Pep-I. An outline of the steps: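 Free energy of binding was calculated from each experimental KD. The Pep-I value was subtracted from Pep-II through Pep-IV to isolate added binding energy from multivalent and homotypic interactions.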

Consider L9 IgG: L9 IgG, produced in house, for which, in assay [1], the “on-rate, fold higher than Fab” value is on record as 25 fold. The “increase in affinity (free energy of binding ΔG minus ΔG of Pep-I)” value in assay [2] (L9 IgG, homotypic and less preferred NPNA with two L9s (Pep-II), calculated from KD) is -1.1 kcal/mol; in assay [3] (L9 IgG, homotypic and preferred NPNV with two L9s (Pep-III), calculated from KD), -2.2 kcal/mol. The “affinity, fold higher than to Pep-I” value in assay [2] (Pep-II versus Pep-I) was ~ 6 fold. Further, the “affinity, fold higher than to Pep-II” value in assay [3] (Pep-III versus Pep-II) is recorded as ~ 6 fold. Also, the “decrease in KD (in words)” value in assay [4] (L9 IgG, Pep-IV versus Pep-I) was “over two orders of magnitude”. The “affinity (in words)” value in assay [4] (Pep-IV (3 NPNV; 1 NPNA)) is reported as “substantially higher affinity”. The “affinity, reverse format (in words)” value in assay [5] was “comparable affinities to peptides Pep-I through Pep-IV”. Besides, the “increase in affinity, Fab/IgG/IgM context compared (in words)” value in assay [6] is “greatest in the IgG context”.

For the substance IgM: L9 IgM, produced in house, the “increase in affinity, Fab/IgG/IgM context compared (in words)” value in assay [6] was “lowest in the IgM context”.
